# Bioassay records (PubChem)
# An excerpt weighted towards active compounds, which were near 2.1% of everything screened.
# MRP resist rev: reverses drug resistance mediated by MRP. hit rate 0.04% among 85,000. H69AR cells + 2 uM doxorubicin, CellTiter-Glo, 72 h. differential viability (reversal), % at 10 µM;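 active = viability drop by adding the cancer drug above about 55%, with treated viability meeting a 40% cutoff, limit read from the data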;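 note: viability without doxorubicin minus viability with 2 µM doxorubicin for each compound; larger differential means the compound sensitizes cells more to doxorubicin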
# Phagocyt inh: inhibitors of macrophage phagocytosis; J774A.1 macrophage IgG-bead phagocytosis, imaging; inhibition, % at 5 µM; hit rate 0.07% among 110,000; AID 1029;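 active = inhibition above the mean of the plate negative controls plus 5 SD, cut at about 13% in these data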;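 note: phagocytic index as fraction of beads internalized from green versus red external bead signal; plate controls were DMSO negative control for no effect and cytochalasin-D positive control for full effect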
# Yeast life ext: yeast lifespan extension; S. cerevisiae growth with nicotinamide, OD615; deaD strain in restrictive glucose medium; inhibition of the nicotinamide effect, % at 10 µM; hit rate 0.68% among 130,000; AID 775;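 active = inhibition above a set limit, placed 3 SD over the median of all compounds, cut at about 26% in these data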;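 note: 0% = nicotinamide-treated wells and 100% = cells grown without nicotinamide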
#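 Test system: DeaD-strain S. cerevisiae / Buffer or medium: restrictive glucose medium / Also added: nicotinamide 1.5 mM / Doses: one concentration, 10 µM, DMSO 0.25% / Schedule: 48 h at 30 °C / Signal: OD615 measurement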
# SDO1 yeast rescue: sdo1-depleted yeast growth rescue; S. cerevisiae sdo1-depleted JHY4D growth rescue, OD600 30 h; active compounds read high; pdr5 snq2 efflux-pump mutant strain; z-score at 10 µM; hit rate 0.21% among 140,000; AID 817;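 active = z-score above 3 at both the 24 hr and the 30 hr optical density reads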;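 note: z-score against mean and SD of all compound wells on the same plate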
# MRP1 act: activators of MRP-1 | H69AR cells + doxorubicin, viability rescue, CellTiter-Glo | AID 799 | hit rate 0.61% among 140,000 | viability increase, % at 10 µM;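 active = viability gain under doxorubicin at or above a set limit, the compound median plus 3 SD, cut at about 4.7% in these data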;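 note: MRP-1 overexpressing cells given doxorubicin 25 µM after compound pretreatment; 18-22 h compound pretreatment then 72 h with doxorubicin before readout; 0% = doxorubicin-only wells and 100% = vehicle-treated cells without doxorubicin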
# BB579 growth dn: reduces growth of yeast BB579 in restrictive medium | S. cerevisiae BB579 growth, OD615, 48 h | inhibition, % at 10 µM | hit rate 0.51% among 140,000;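 active = inhibition above a set limit, 3 SD over the mean compound inhibition, cut at about 44% in these data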
#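 Detection: OD615 turbidity measurement; Material: Saccharomyces cerevisiae DeaD strain BB579, replicative lifespan model yeast; Timing: 48 h exposure, 30 °C; Doses: single 10 µM dose; Medium: CSMM-D restrictive synthetic medium containing dextrose (glucose); Controls: amphotericin B at 10 µg/mL as positive control.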
# Active calls of the source: *; . = not tested or not shown; [ ] = remark or other dose.
SMILES,MRP resist rev,Phagocyt inh,Yeast life ext,SDO1 yeast rescue,MRP1 act,BB579 growth dn
CCOC(=O)C1=C(C)N=c2s/c(=C\c3ccc(OC(C)=O)cc3)c(=O)n2C1/C=C/c1ccccc1 (configuration not stated),.,-2.4,-1.3,-1.02,6.7*,-18.0
Cc1ccccc1NC(=O)CC1SC(=O)N(c2ccccc2)C1=O (configuration not stated),7.7,.,18.4,-0.86,5.4*,-32.5
Cc1ccccc1Oc1cc(-n2ncc(Cl)c(Cl)c2=O)ncn1,.,-3.3,46.2*,-0.56,-5.1,-30.9
O=C(NCc1ccc2c(c1)OCO2)c1ccc2c(=O)n(C3CCCC3)c(=O)[nH]c2c1,6.0,-2.6,-13.4,0.65,-1.3,-46.4
O=[N+]([O-])c1cccc(-n2nnnc2CN2CCCCCC2)c1,.,-0.9,-19.1,-1.07,-4.7,-13.2
Cc1ccc(NC(=O)NC(=O)CN2C(=O)NC3(CCCCCCC3)C2=O)c(C)c1,-10.3,.,-9.1,-0.52,-1.1,-45.0
Cc1ccc(C(=O)O/N=C/c2c(N3CCOCC3)n(C)c3ccccc23)cc1,.,.,-8.0,-0.56,-6.0,63.9*
Cc1noc(/C=C/N(C)C)c1S(=O)(=O)N1CCCC(C(=O)NC(C)c2ccccc2)C1 (configuration not stated),5.5,.,-20.7,0.57,-0.1,-18.1
Cc1cccc(C)c1OCC(=O)NCc1nnc(SCC(=O)NC2CCCCC2)n1C,3.7,-0.3,-1.6,1.34,0.1,-47.5
Cc1cc2n(n1)C(c1ccccc1)CC(c1ccc(Br)cc1)=N2 (configuration not stated),.,-5.3,-4.4,-0.33,5.5*,-28.3
Cc1cccc(Nc2cc(=O)[nH]c(=O)[nH]2)c1C,.,-6.0,-2.0,0.41,-2.3,-3.9
COC(=O)c1ccc(NC(=O)C(C)Oc2ccccc2)cc1 (configuration not stated),-3.0,-1.2,-16.1,0.09,0.3,-18.1
O=C(Nc1cccnc1)c1c(O)c2cccc3c2n(c1=O)CC3,-17.9,-1.1,62.2*,-1.68,-1.1,-34.9
CCc1nnc(N2C(=O)c3ccc(Oc4ccc([N+](=O)[O-])cc4)cc3C2=O)s1,.,-10.3,51.8*,0.19,0.6,-33.1
Fc1ccc(-c2cc(C(F)(F)F)nc(N3CCCCC3)n2)cc1,-4.4,.,-26.0,-2.9,-2.3,-26.5
O=C(NCCc1ccccn1)C(F)(F)C(F)(F)C(F)(F)C(F)(F)C(F)(F)C(F)(F)C(F)(F)C(F)F,.,-8.8,33.3*,0.71,3.5,-26.4
O=C(COc1ccc(F)cc1)N(c1ccccn1)C1CCCCC1,.,-10.8,2.8,0.09,-3.2,-7.3
N#CCSc1nc2cc(C(=O)N3CCCC3)ccc2c(=O)n1Cc1ccccc1,.,.,-11.8,-0.99,-1.1,-17.8
Cc1ccc(C2CC(C(F)(F)F)n3nc(C(=O)NCc4c(C)nn(C)c4C)c(Cl)c3N2)cc1 (configuration not stated),.,-0.6,-9.2,1.35,6.4*,-13.3
O=C1c2cccc3cccc(c23)C(=O)N1CCN1CCN(CC(O)COc2ccccc2)CC1 (configuration not stated),.,0.9,-3.5,1.12,5.0*,-15.4
O=C1c2ccccc2-c2onc3c(Oc4ccccc4)cc(O)c1c23,-21.0,-2.3,91.8*,-1.18,-3.0,-45.6
Cc1cc(-n2ccc(=O)[nH]c2=O)nc(-c2ccccc2)n1,-9.4,-0.7,-25.8,-0.44,-1.7,-36.9
O=C(/C(=C/c1ccccc1)n1cncn1)c1ccc(Cl)cc1Cl,.,-7.3,48.5*,-1.25,-3.6,11.7
CC(C)(C)C(=O)NCCCc1nc2ccccc2n1CCCOc1ccc(Cl)cc1,.,.,-18.8,-1.75,-2.6,-21.5
Cc1ccc(S(=O)(=O)N2CCCC(c3nc(-c4ccc(C)o4)no3)C2)cc1 (configuration not stated),16.9,-1.7,-1.8,1.27,0.3,-0.5
SMILES,MRP resist rev,Phagocyt inh,Yeast life ext,SDO1 yeast rescue,MRP1 act,BB579 growth dn
COc1ccc(OC)c(Nc2nc(N)nc(-c3cc4ccccc4o3)n2)c1,-23.7,35.9*,-27.4,-1.51,-3.2,-42.1
COc1cc(OC)cc(-c2nc3ccccc3c(=O)n2OC(=O)c2ccc(C)c(C)c2)c1,.,-14.0,63.7*,-0.22,-3.4,-37.5
COn1c(SC2CCCCC2)nc2ccccc2c1=O,16.5,-0.8,45.8*,-0.85,0.5,-21.5
Cn1c(N2CCOCC2)c(/C=N/OC(=O)c2ccc(F)cc2)c2ccccc21,.,2.2,-23.4,-1,-4.1,85.4*
Cc1ccc(C)c(NC(NC(=O)c2cccnc2)C(Cl)(Cl)Cl)c1 (configuration not stated),.,.,1.1,0.17,0.3,-40.0
Cc1cc(N(CC(=O)NC2CC2)S(C)(=O)=O)ccc1Br,.,-2.5,-0.5,0.2,-2.5,-10.0
CCOC(=O)c1ccc(-c2ccc(C3Nc4ccccc4C(=O)N3O)o2)cc1 (configuration not stated),.,-4.3,2.3,0.82,0.0,25.6
c1ccc(N2CCN(c3nc(-c4ccccn4)nc4ccccc34)CC2)cc1,.,1.8,-4.0,-2.26,-5.7,-5.2
O=C(O)c1ccc(N/N=C/c2ccc(F)c(F)c2)cc1,.,4.2,-11.4,0.4,7.3*,-6.0
Cc1ccc(S(=O)(=O)Nc2ccc(SC(F)F)cc2)c(C)c1,.,-12.7,-3.4,-1.02,-2.2,61.1*
Cc1cc(Br)ccc1NC(=O)CNC(=O)CN1C(=O)NC2(CCCCCC2)C1=O,1.8,-0.6,-1.5,0.24,7.5*,-43.0
Cc1nnc(SCC(=O)NNC(=O)c2ccccc2)n1-c1ccccc1,.,.,-0.4,1.09,-0.1,-31.1
CC(C)CCn1c(O)c(N=Nc2ccccn2)c2ccccc21,.,-7.1,-2.0,0.28,-3.7,-17.4
CCc1ccc2nc(N3C(=O)C(O)=C(C(=O)c4ccco4)C3c3cccs3)sc2c1 (configuration not stated),.,.,44.7*,1.58,-3.2,-65.2
COc1ccc(C(=O)NNC(=S)NC(=O)c2ccco2)cc1,.,.,33.4*,-0.16,-0.7,-16.9
CCC(=O)N1c2ccc(C)cc2C2=NNC(=S)NC21O (configuration not stated),.,-0.5,6.6,-0.78,-3.6,-49.7
COc1ccc2c(c1)c1nc3ccccc3nc1n2CCCN1C(=O)c2ccccc2C1=O,.,0.3,3.6,-0.84,-0.1,-8.4
CCc1nc2ccccc2c(=O)n1NC(=O)c1c(O)c2cccc3c2n(c1=O)CCC3,-8.4,-1.6,-5.8,-2.84,-1.3,83.4*
c1ccc(N2CCN(c3ccccc3)C2c2cccnc2)cc1,59.9*,.,-5.9,-0.69,-3.8,-24.6
CC(=O)Nc1ccc(Sc2ncnc3scc(-c4ccccc4)c23)cc1,.,-6.1,1.1,-0.7,-3.5,-9.2
COCCn1c(Cc2ccccc2)nnc1SCC(=O)N1CCCCC1C (configuration not stated),15.0,-0.2,0.0,-0.8,1.1,-48.8
O=[N+]([O-])c1ccccc1-c1ccc(/C=N/n2cnnc2)o1,.,.,-6.1,0.66,-4.6,-14.7
CCCc1cc(C(=O)NC2CCCCC2)no1,-2.5,1.5,0.3,0.28,2.0,43.3*
Cc1ccc(-n2c(=O)[nH]cc(C(=O)Nc3ccc4c(c3)OCCO4)c2=O)cc1C,1.4,-0.4,2.0,0.21,-2.9,-26.2
